The subject of data set [1] is TRPC4:C4. The settings on record: read-out: TRPC4:C4 IC50; cited from earlier work.
A further data set relates to TRPC5:C5. Conditions: read-out: TRPC5:C5 IC50; cited from earlier work.
For data set [2] the following is noted: cited from earlier work.
Another data set concerns the target T1, TRPC5-SYFP2 (Homo sapiens, UniProt Q9UL62).
T1 sequence (Q9UL62 1-973): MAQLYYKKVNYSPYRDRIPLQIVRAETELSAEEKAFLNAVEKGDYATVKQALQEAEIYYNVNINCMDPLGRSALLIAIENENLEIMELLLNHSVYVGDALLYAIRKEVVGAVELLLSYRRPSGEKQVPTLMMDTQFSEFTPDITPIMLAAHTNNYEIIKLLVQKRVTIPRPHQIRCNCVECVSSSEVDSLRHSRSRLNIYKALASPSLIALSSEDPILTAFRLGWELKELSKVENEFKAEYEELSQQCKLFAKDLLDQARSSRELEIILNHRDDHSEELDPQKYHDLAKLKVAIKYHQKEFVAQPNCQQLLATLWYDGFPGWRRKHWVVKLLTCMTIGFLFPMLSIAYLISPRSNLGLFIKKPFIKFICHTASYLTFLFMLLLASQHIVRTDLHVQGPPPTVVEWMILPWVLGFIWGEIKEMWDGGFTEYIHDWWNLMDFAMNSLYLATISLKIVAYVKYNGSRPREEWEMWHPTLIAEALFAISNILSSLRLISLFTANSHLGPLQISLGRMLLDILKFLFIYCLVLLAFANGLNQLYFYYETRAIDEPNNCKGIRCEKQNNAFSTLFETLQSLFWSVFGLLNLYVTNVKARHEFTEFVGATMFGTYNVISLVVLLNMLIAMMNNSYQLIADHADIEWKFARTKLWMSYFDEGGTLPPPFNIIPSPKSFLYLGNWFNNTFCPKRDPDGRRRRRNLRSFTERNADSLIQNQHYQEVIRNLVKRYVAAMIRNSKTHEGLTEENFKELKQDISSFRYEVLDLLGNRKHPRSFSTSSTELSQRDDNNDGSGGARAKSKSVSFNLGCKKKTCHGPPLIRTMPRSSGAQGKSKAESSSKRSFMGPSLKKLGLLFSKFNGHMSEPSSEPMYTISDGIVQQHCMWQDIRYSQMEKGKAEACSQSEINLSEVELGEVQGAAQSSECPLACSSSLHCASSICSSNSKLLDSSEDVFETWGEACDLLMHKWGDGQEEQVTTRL
Description: Competition photoaffinity labelling. Conditions: Pico145 10 μM pre-treatment; 300 nM Pico145-DAAlk 5. It is filed as binding. The gist of the method: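 Tetracycline-induced (1 μg ml−1, 24 h) cells in SBS pre-treated 30 min at 37 °C with test compound or DMSO, then 30 min at 37 °C with 300 nM diazirine-alkyne probe plus competitor. Streptavidin-HRP/anti-GFP blots; biotin/GFP densitometry versus probe-only control; n = 3; one-way ANOVA, Dunnett.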

Another data set addresses TRPC4-C1 (Homo sapiens, UniProt P48995+Q9UBN4). The settings on record: read-out: TRPC4-C1 IC50; 10 nM EA was used as activator; cited from earlier work.
For data set [3], the target named is T2, TRPC4:C4 (Homo sapiens, UniProt Q9UBN4).
T2 sequence (Q9UBN4 1-893 isoform Q9UBN4-2): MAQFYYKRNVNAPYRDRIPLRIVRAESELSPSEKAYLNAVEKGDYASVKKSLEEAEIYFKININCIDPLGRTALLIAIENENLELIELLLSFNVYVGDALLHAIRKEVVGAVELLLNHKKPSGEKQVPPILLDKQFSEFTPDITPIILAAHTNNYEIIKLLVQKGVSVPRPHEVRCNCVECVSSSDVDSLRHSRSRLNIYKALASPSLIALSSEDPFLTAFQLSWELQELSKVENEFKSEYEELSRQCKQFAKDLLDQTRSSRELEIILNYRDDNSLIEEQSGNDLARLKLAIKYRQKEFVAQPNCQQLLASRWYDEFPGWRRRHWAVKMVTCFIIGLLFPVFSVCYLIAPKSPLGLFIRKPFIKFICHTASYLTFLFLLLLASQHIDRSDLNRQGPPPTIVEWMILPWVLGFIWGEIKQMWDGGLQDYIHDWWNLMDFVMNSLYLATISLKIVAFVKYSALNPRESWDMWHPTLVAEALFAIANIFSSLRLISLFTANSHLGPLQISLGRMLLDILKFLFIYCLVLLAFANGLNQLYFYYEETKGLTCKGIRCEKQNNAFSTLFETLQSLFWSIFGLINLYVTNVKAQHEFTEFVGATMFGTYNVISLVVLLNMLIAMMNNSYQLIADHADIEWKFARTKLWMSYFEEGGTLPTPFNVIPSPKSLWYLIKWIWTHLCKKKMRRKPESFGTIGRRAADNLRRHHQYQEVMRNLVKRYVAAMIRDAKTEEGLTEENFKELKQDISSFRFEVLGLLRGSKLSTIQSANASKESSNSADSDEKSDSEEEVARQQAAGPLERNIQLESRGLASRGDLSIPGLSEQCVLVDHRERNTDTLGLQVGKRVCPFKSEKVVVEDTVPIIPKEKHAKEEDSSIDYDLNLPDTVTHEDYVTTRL
Conditions: read-out: TRPC4:C4 IC50; 10 nM EA was used as activator; cited from earlier work.

Entries after “also recorded” stand apart in the source; their conditions may differ.

Consider two compounds from paper PMC10655067 (RSC Chemical Biology, 2020).

TRPC4-C1, sequence (P48995 whole entry, one chain of several): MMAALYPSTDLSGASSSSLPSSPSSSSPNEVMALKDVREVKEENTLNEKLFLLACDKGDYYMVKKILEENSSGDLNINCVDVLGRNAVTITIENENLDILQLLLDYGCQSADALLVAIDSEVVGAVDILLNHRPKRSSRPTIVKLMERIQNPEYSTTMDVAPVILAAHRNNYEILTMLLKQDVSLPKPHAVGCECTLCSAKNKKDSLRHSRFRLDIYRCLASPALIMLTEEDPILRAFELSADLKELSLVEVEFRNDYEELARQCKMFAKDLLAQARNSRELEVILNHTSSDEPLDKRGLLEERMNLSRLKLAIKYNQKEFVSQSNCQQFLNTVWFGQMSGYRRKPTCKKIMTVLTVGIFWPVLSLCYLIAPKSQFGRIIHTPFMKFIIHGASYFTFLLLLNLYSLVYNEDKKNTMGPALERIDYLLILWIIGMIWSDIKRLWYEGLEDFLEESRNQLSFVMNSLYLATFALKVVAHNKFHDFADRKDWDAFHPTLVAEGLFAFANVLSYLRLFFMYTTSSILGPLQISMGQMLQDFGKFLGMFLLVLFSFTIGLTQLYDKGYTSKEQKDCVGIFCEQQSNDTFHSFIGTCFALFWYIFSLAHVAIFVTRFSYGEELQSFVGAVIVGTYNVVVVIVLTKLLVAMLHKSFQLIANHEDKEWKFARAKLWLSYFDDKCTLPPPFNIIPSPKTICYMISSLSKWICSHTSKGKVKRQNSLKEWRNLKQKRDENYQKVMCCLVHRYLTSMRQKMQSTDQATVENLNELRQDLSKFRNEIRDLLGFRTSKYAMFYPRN

As usually defined, the IC50 is the point on the concentration scale where inhibition reaches its midpoint. With `O=C1CN(c2cn[nH]c(=O)c2Cl)CCN1Cc1ccccc1C(F)(F)F` [GFB-8438], the values for the concentration for half-maximal inhibition (IC50) with TRPC4:C4 [1] and in the data set with TRPC5:C5 were 290 nM and 180 to 280 nM, respectively.
In the case of `Cn1c(=O)n(CCCO)c(=O)c2c1nc(Oc1cccc(OC(F)(F)F)c1)n2Cc1ccc(Cl)cc1` [Pico145 1], in data set [2], the Oral bioavailability entry was “orally bioavailable”. The “Effect on TRPC5 photoaffinity labelling with Pico145-DAAlk 5” value on TRPC5-SYFP2 was “inhibition of TRPC5 labelling; also recorded: inhibits photoaffinity labelling”. The results for the IC50 at TRPC4-C1 and on TRPC4:C4 [3] were 0.03 nM and 0.35 nM, respectively.
